Results gathered from unrelated publications.
Each line is one published result; the experiments were not run side by side.
Target: Serine/threonine-protein kinase MARK1 (MARK1, Homo sapiens, UniProt Q9P0L2)

`C#Cc1cccc(Nc2ncnc3cc(OCCOC)c(OCCOC)cc23)c1` has a remaining signal of 130% (cell-free assay; 0.5 µM).
With `Cc1cc(NC(=O)c2cccc3cc(-c4cccc5[nH]nc(N)c45)ccc23)ccc1F` the activity vs control was 133% (enzyme activity, inhibitor; 0.1 µM).
For `CCCCN(CCCC)C(=O)CN1C[C@@H](c2cc(OC)c3c(c2)OCO3)[C@H](C(=O)O)[C@H]1CC(C)(C)CCC`, the remaining binding was 88.7% (cell-free assay, competition with immobilised ligand; 1 µM).
`COc1cc(/C=C/C(=O)CC(=O)/C=C/c2ccc(O)c(OC)c2)ccc1O` has an activity vs control of 79% (enzyme activity, inhibitor; 1 µM).
For `C[C@H](c1ccnc(Nc2nc3ccc(-c4cc(N(C)C)ncn4)cc3[nH]2)c1)N1CCN(C(=O)CC(F)(F)F)CC1`, the remaining binding was 100% (cell-free assay, competition with immobilised ligand; 0.1 µM).
The inhibition of `CC/C(=N\NC(=O)NCc1cccc(O)c1)c1ccc(O)c(C)c1O` is reported as -2.5% (enzyme activity, inhibitor; 0.1 µM).
The remaining activity of `CN1CCc2cc(Nc3ncc(C4CC4)c(NCCCNC(=O)C4CCC4)n3)ccc2C1` is reported as -1% (enzyme activity, inhibitor, radiometric; 1 µM).
With `O=C1NC(=O)c2cc(Nc3ccc(F)cc3)c(Nc3ccc(F)cc3)cc21` the remaining signal was 98.9% (cell-free assay; 0.5 µM).
With `FC(F)c1nc2ccccc2n1-c1nc(N2CCOCC2)nc(N2CCOCC2)n1` the remaining activity was 106% (enzyme activity, inhibitor; 10 µM).
`CNC(=O)c1cc(Oc2ccc(NC(=O)Nc3ccc(Cl)c(C(F)(F)F)c3)cc2)ccn1` has an inhibition of 8% (enzyme activity, inhibitor; 10 µM).
With `CS(=O)(=O)NCC[C@H](NC(=O)c1cncc2c1cnn2-c1ccc(F)cc1)c1ccnc(S(C)(=O)=O)c1` the remaining binding was 92% (cell-free assay, competition with immobilised ligand; 1 µM).
`CSc1nc(C)c(-c2ccnc(Nc3ccc(N4CCOCC4)cc3)c2)[nH]1` gave an inhibition of 20.1% (enzyme activity, inhibitor; 10 µM).
`FC(F)(F)Oc1cccc(-c2cnc3ccc(-c4ccncc4)nn23)c1` has an activity vs control of 95% (enzyme activity, inhibitor, radiometric; 5 µM).
With `c1cc(CN2CCOCC2)cc(Nc2nccc(NCCc3cnc[nH]3)n2)c1` the remaining activity was 75% (enzyme activity, inhibitor, radiometric; 1 µM).
With `CSc1cccnc1N1CCN(Cc2nc3ccccc3[nH]2)CC1` the remaining binding was 100% (cell-free assay, competition with immobilised ligand; 1 µM).
For `Brc1cnc(Nc2cccc(CN3CCOCC3)c2)nc1NCCc1c[nH]cn1`, the remaining activity was -3% (enzyme activity, inhibitor, radiometric; 1 µM).
`Cc1ccc(Nc2nccc(N(C)c3ccc4c(C)n(C)nc4c3)n2)cc1S(N)(=O)=O` has an inhibition of 19% (enzyme activity, inhibitor; 0.3 µM).
`O=C(NCCCNc1nc(Nc2cccc(CN3CCOCC3)c2)ncc1C1CC1)C1CCC1` has a remaining activity of -5% (enzyme activity, inhibitor, radiometric; 1 µM).
`CS(=O)(=O)N1CCCC(NC(=O)[C@H](CCC2CCCCC2)NC(=O)c2ccc(CNc3ncnc4c3nnn4-c3ccccc3)cc2)C1` (some centres unmarked) gave a remaining binding of 74% (cell-free assay, competition with immobilised ligand; 0.1 µM).
With `Nc1ncnc2occ(-c3ccc(NC(=O)Nc4cc(C(F)(F)F)ccc4F)cc3)c12` the remaining signal was 34% (cell-free assay, inhibitor; 20 µM).
For `CCN(CC)CCNC(=O)c1c(C)[nH]c(/C=C2\C(=O)Nc3ccc(F)cc32)c1C`, the inhibition was 92% (enzyme activity, inhibitor; 10 µM).
The remaining signal of `N#CCCc1ccc2c(c1)-c1[nH]c3ccc([N+](=O)[O-])cc3c1CC(=O)N2` is reported as 67.4% (cell-free assay; 0.5 µM).
The remaining binding of `CO[C@@H](C)c1c(Nc2ccc([C@@H](N(C)C(=O)C3CCS(=O)(=O)CC3)C(F)(F)F)cc2)cnc2cc(Cl)nn12` is reported as 81% (cell-free assay, competition with immobilised ligand; 1 µM).
The remaining activity of `Cc1nn(CC(F)(F)F)cc1Nc1ncc(C2CC2)c(NCCc2c[nH]cn2)n1` is reported as 71% (enzyme activity, inhibitor, radiometric; 1 µM).
`C[C@@]1(Cc2ccc(C#N)cc2)C(=O)N(c2cc(Cl)cc(Cl)c2)c2ncc(C(=O)NC3(c4nc(C5CCC5)no4)CC3)n21` has a remaining binding of 100% (cell-free assay, competition with immobilised ligand; 1 µM).
The remaining activity of `Cc1nn(CC(F)(F)F)cc1Nc1ncc(Br)c(NCCCNC(=O)C2CCC2)n1` is reported as 8% (enzyme activity, inhibitor, radiometric; 1 µM).
The remaining signal of `O=C1Nc2ccc(Cl)cc2C1=Cc1cc(Cl)c(O)c(Cl)c1` is reported as 89.5% (cell-free assay; 0.5 µM).
The remaining activity of `NS(=O)(=O)c1ccc(CNc2nc(Nc3cccc(NC(=O)N4CCCC4)c3)ncc2Br)cc1` is reported as 57% (enzyme activity, inhibitor, radiometric; 1 µM).
The remaining activity of `COc1cc(Nc2cnc(C#N)c(O[C@H](C)CN(C)C)n2)ncc1-c1cnn(C)c1` is reported as 95% (enzyme activity, inhibitor, radiometric; 1 µM).
`O=C(Nc1cccc(Nc2ncc(Br)c(NCCc3cnc[nH]3)n2)c1)N1CCCC1` has a remaining activity of -4% (enzyme activity, inhibitor, radiometric; 1 µM).
For `Cc1cc(C)c(-n2ccn3nc(-c4cccnc4)cc23)cc1NC(=O)c1cc(C#N)cc(S(F)(F)(F)(F)F)c1`, the remaining binding was 96.7% (cell-free assay, competition with immobilised ligand; 0.1 µM).
`COc1cc2ncnc(Nc3ccc(Oc4ccccc4)c(C)c3C)c2cc1OC` gave an inhibition of 2% (enzyme activity, inhibitor; 1 µM).
